Results published in ChEMBL document CHEMBL1134646, “Quadruplex-interactive agents as telomerase inhibitors: synthesis of porphyrins and structure-activity relationship for the inhibition of telomerase” (J Med Chem, 2001).
“And” between values parts separate entries of the source, which are not always exact repeats. Identical values can stand only once. Blank lines part the entries; values can stand above or below the compound they belong to.

Experiments:
[1] = biological target: T1, Telomerase reverse transcriptase (Homo sapiens, UniProt O14746); assay: Effect of meso group on telomerase inhibition at 25 uM
Summary of the method: (§1)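 HeLa cell extract (60 µg total protein) as the telomerase source in a primer-extension assay with 1 µM 5′-biotinylated (TTAGGG)3 primer, 1.2 µM 32P-dGTP, and 1 mM each of dATP and dTTP. Buffer was Tris-OAc at pH 8.5 with KOAc, MgCl2, BME and spermidine. Porphyrin was fixed at 25 µM and reactions ran at 37 °C for 30 min. Products were run on 8% denaturing PAGE and quantified by autoradiogram densitometry, giving % inhibition relative to a porphyrin-free control.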

[2] = biological target: T1, Telomerase reverse transcriptase; assay: Effect of combination of charged and hydrogen bonding groups on telomerase inhibition at 25 uM; summary of the method: as §1
[3] = biological target: T1, Telomerase reverse transcriptase; assay: Effect of varying the number and disposition of charged groups around the compound nucleus on telomerase inhibition at 25 uM; summary of the method: as §1
[4] = biological target: T1, Telomerase reverse transcriptase; assay: Effect of uncharged hydrogen bonding group on telomerase inhibition at 25 uM; summary of the method: as §1
[5] = biological target: T1, Telomerase reverse transcriptase; assay: Dependence of telomerase inhibition on the ability to stack with G-tetrads; conditions: concentration not given here; summary of the method: as §1
[6] = biological target: T1, Telomerase reverse transcriptase; assay: Effect of substituent bulk on telomerase inhibition at 25 uM; summary of the method: as §1
[7] = biological target: T1, Telomerase reverse transcriptase; assay: Apparent telomerase inhibition by mixed mechanism
[8] = biological target: T1, Telomerase reverse transcriptase; assay: Percentage inhibition of human telomerase at 25 uM concentration in HeLa cell; format: cell-based; summary of the method: as §1
[9] = biological target: T1, Telomerase reverse transcriptase; assay: Apparent telomerase inhibition by G-quadruplex mechanism

T1 sequence (O14746 whole entry): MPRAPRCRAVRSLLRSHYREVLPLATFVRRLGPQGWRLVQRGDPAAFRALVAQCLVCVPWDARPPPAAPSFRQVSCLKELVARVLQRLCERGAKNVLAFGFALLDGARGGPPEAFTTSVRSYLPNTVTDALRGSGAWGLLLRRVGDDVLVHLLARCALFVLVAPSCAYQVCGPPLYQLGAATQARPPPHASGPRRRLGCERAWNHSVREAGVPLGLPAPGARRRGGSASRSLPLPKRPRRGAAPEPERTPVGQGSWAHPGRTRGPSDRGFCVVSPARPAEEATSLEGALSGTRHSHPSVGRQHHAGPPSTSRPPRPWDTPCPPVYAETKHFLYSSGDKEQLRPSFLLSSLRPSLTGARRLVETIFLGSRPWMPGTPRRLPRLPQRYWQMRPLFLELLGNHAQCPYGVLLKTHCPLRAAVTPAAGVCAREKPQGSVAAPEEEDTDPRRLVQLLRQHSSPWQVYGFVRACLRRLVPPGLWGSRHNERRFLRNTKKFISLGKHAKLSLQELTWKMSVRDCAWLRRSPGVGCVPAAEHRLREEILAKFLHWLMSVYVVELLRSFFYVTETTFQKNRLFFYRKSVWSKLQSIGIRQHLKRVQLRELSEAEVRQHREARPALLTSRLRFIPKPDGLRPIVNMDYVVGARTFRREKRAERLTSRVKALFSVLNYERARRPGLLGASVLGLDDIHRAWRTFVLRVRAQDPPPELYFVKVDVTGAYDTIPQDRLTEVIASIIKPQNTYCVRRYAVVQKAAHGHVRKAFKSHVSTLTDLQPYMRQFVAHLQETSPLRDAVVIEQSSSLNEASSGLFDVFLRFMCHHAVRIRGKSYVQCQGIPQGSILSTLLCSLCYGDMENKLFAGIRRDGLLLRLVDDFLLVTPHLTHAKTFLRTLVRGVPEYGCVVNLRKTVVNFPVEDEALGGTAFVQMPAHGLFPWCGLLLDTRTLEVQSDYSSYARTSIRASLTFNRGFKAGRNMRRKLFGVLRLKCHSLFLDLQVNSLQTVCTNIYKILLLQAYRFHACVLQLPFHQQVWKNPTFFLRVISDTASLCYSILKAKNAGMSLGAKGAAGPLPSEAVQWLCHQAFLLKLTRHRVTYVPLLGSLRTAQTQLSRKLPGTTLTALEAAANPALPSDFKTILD

inhibition [1]: 32%
inhibition [2]: 30%
inhibition [3]: 37%
inhibition [4]: 28%
inhibition [5]: 14%
inhibition [6]: 28%
Structure (SMILES): C[n+]1cc(-c2c3nc(c(-c4cc5ccccc5[n+](C)c4)c4ccc([nH]4)c(-c4cc5ccccc5[n+](C)c4)c4ccc([nH]4)c(-c4cc5ccccc5[n+](C)c4)c4nc2C=C4)C=C3)cc2ccccc21

Structure (SMILES): C[n+]1cccc(-c2c3nc(c(-c4cc5ccccc5[n+](C)c4)c4ccc([nH]4)c(-c4ccc[n+](C)c4)c4nc(c(-c5cc6ccccc6[n+](C)c5)c5ccc2[nH]5)C=C4)C=C3)c1
IC50 [7]: 10 µM

inhibition [8]: 0%
Structure (SMILES): CC1=C(CCNCCN)c2cc3[nH]c(cc4[nH]c(cc5nc(cc1n2)C(C)=C5CCNCCN)c(C)c4CCNCCN)c(CCNCCN)c3C

Structure (SMILES): C[n+]1ccc(-c2c3nc(c(-c4cc[n+](C)cc4)c4ccc([nH]4)c(-c4cc[n+](C)cc4)c4ccc([nH]4)c(-c4cc[n+](C)cc4)c4nc2C=C4)C=C3)cc1
inhibition [1]: 67%
inhibition [2]: 60%
inhibition [3]: 62%
inhibition [4]: 60%
inhibition [5]: 66%
inhibition [6]: 60%

Structure (SMILES): C[n+]1ccc(-c2c3nc(c(-c4cc[n+](C)cc4)c4ccc([nH]4)c(-c4cc[n+](C)cc4)c4nc(c(-c5cc[n+](C)cc5)c5ccc2[nH]5)C=C4)C=C3)cc1 [TMPYP4 CHLORIDE]
IC50 [9]: 6.25 µM and 10 µM

Structure (SMILES): C[n+]1cccc(-c2c3ccc([nH]3)c(-c3cc4ccccc4[n+](C)c3)c3nc(c(-c4cc5ccccc5[n+](C)c4)c4nc(c(-c5cc6ccccc6[n+](C)c5)c5ccc2[nH]5)C=C4)C=C3)c1
IC50 [7]: 5 µM

Structure (SMILES): C[n+]1cccc(-c2c3nc(c(-c4ccc[n+](C)c4)c4ccc([nH]4)c(-c4ccc[n+](C)c4)c4ccc([nH]4)c(-c4ccc[n+](C)c4)c4nc2C=C4)C=C3)c1
IC50 [9]: 25 µM and 12 µM
inhibition [6]: 50%

Structure (SMILES): OCC[n+]1ccc(-c2c3nc(c(-c4cc[n+](CCO)cc4)c4ccc([nH]4)c(-c4cc[n+](CCO)cc4)c4ccc([nH]4)c(-c4cc[n+](CCO)cc4)c4nc2C=C4)C=C3)cc1
IC50 [7]: 30 µM

Structure (SMILES): C[n+]1ccc(-c2c3nc(c(-c4ccc(C(=O)NCCBr)cc4)c4nc(c(-c5cc[n+](C)cc5)c5ccc([nH]5)c(-c5cccc(C(=O)NCCBr)c5)c5ccc2[nH]5)C=C4)C=C3)cc1
IC50 [7]: 15 µM
